Many of the other results were omitted from the sample, so hits are more common in it than they were.
RORa inhibitor = inhibitors of orphan receptor RORA, primary screen, cell-based, luminescence; CHO-K1 Gal4-RORA LBD luciferase reporter; inhibition, % at 10 µM; hit rate 0.43% among 65,000; AID 561, 2006;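 active = inhibition above the mean of all tested compounds plus 3 SD, cut at about 52% in these data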;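 note: 0% = RORA-transfected cells with DMSO and 100% = mock-transfected cells lacking RORA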
Target sequence (P35398 whole entry, looked up, the tested form may be a part): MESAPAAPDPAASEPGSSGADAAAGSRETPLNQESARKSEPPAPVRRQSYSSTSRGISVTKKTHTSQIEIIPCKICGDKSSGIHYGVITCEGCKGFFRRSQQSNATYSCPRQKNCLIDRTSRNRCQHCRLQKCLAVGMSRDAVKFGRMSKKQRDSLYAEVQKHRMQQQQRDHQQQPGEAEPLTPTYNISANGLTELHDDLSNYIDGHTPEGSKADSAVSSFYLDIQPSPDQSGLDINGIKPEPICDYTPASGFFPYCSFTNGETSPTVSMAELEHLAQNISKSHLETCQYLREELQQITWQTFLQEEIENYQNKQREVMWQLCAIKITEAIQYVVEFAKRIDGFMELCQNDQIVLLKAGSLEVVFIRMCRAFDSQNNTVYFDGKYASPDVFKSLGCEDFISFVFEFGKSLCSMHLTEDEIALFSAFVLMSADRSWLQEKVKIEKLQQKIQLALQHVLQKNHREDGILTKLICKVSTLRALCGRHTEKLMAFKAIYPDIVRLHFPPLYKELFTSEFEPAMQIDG
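Test system – CHO-K1 Gal4-RORA LBD luciferase reporter cells · Schedule – 20 h at 37 °C · Signal – luminescence from basal luciferase reporter expression · Measure – percent inhibition of basal reporter luminescence, control-normalized · Control set – -RORA mock-transfected DMSO wells 100%, +RORA DMSO wells 0%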
* = called active by the depositor.

SMILES	RORa inhibitor
CCOC(=O)C1=C(C)N(c2ccccc2)C(=O)C1CC(=O)O (centres undefined)	16.0
O=C(Nc1nc(-c2ccccc2)cs1)c1cccs1	-56.6
CC(=O)c1c(C)[nH]c(C(=O)Nc2ccc(C)cn2)c1C	73.4*
O=C(Cn1cnc2ccccc21)OCC(=O)N1CCc2ccccc2C1	10.2
CC(C)c1ccc(NC(=O)CSc2nc3c(c(=O)[nH]2)CCC3)cc1	2.2
COC(=O)c1ccc(-c2nc(-c3cccs3)no2)cc1	51.7*
COc1ccc(-c2cc(=O)c3ccccc3s2)cc1	-23.0
O=C1C(=O)N(CCCn2ccnc2)C(c2cccnc2)/C1=C(/O)c1ccccc1 (centres undefined)	-10.3
COc1ccc(/C=N\n2nnc3ccccc32)cc1	74.4*
CS(=O)(=O)Nc1ccc(S(=O)(=O)NCCc2ccccc2)cc1	3.4
Cc1noc(C)c1COC(=O)c1cccc(S(=O)(=O)N2c3ccccc3CC2C)c1 (centres undefined)	-27.7
c1ccc(-c2noc(-c3cccc4ccccc34)n2)cc1	-61.1
COc1ccc(OC)c(N(CC(=O)NCCSc2ccccc2)S(C)(=O)=O)c1	-0.4
Cc1cccc(-n2ncc3c(NCCCO)ncnc32)c1	-83.1
CCCCC(=O)N(c1ccc(C)c(C)c1)C1C=CS(=O)(=O)C1 (centres undefined)	3.2
NCCCCCc1nnc(SCc2ccccc2Cl)o1	56.7*
Cn1c(=O)oc2cc(S(=O)(=O)NCC3CCCO3)ccc21 (centres undefined)	-15.5
CC(=O)NCCn1c(SCC(=O)NCC2CCCO2)nc2ccccc2c1=O (centres undefined)	5.6
COc1ccc2cc3c(N)c(C(=O)N4CCCC4)sc3nc2c1	7.9
CCc1nn2cc(-c3ccccc3)nc2s1	66.4*
CCOC(=O)c1c(C)n(CC(COC(C)=O)OC(C)=O)c2ccc(OC(C)=O)cc12 (centres undefined)	19.7
Cc1cc(C)c(-c2cc(C(F)(F)F)no2)c(=O)[nH]1	8.7
CCOc1ccc(-c2cc(CCCC(=O)NCCc3ccc(OC)c(OC)c3OC)no2)cc1	57.3*
Cc1ccccc1Cc1c(C)nc2ncnn2c1C	5.4
CC1CCN(c2ccc(C(=O)O)cc2N)CC1	13.6
COc1ccc(CN2C(=O)CCC2(C)C(=O)NC2CCCCCC2)cc1 (centres undefined)	4.2
CC(C)[C@H](NC(=O)[C@@H]1CSCN1C(=O)OC(C)(C)C)C(=O)NCC1CCC(C(=O)O)CC1 (some centres undefined)	1.0
